Measured values as given in ChEMBL document CHEMBL3526138, “Excretion and metabolism of milnacipran in humans after oral administration of milnacipran hydrochloride” (Drug Metab Dispos, 2012).

What was measured:
[1] = Drug excretion in human urine treated with [14C]-labeled milnacipran hydrochloride at 100 mg, po after 24 to 48 hrs by HPLC analysis; assay type: ADME, organism-based; details: in vivo
Summary of the method: (§1)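 Healthy male subjects, single oral 100 mg [14C] milnacipran hydrochloride (1 μCi/mg) after breakfast; urine pooled by interval and kept at -80°C. Urine injected directly (200 µL) onto phenyl-hexyl HPLC, 35°C, gradient ammonium acetate pH 5/methanol at 1 mL/min, with radioactivity flow detection. Metabolite excretion = net peak radioactivity (% of chromatogram, background-subtracted) × urine radioactivity excreted (% of dose); four subjects without emesis, mean.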

Plasma [2] = assay: Plasma concentration in human treated with [14C]-labeled milnacipran hydrochloride at 100 mg, po measured at 3 hrs by HPLC analysis; assay type: ADME, organism-based; details: in vivo
Summary of the method: (§2)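 Single oral 100 mg [14C] milnacipran hydrochloride in healthy men; blood taken into chilled K3EDTA tubes, plasma spun at ≥2,500 g for 10 min at 4°C and stored at -80°C. Pooled timepoint plasma was extracted and run on phenyl-hexyl HPLC, with 0.5-min fractions counted by LSC. Peak concentration = % of chromatogram radioactivity × pool radioactivity (ng equivalent of milnacipran/mL).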

[3] = Drug excretion in human urine treated with [14C]-labeled milnacipran hydrochloride at 100 mg, po after 48 to 72 hrs by HPLC analysis; assay type: ADME, organism-based; details: in vivo; summary of the method: as §1
Plasma [4] = assay: Plasma concentration in human treated with [14C]-labeled milnacipran hydrochloride at 100 mg, po measured at 4 hrs by HPLC analysis; assay type: ADME, organism-based; details: in vivo; summary of the method: as §2
[5] = Drug excretion in human urine treated with [14C]-labeled milnacipran hydrochloride at 100 mg, po up to 4 hrs by HPLC analysis; assay type: ADME, organism-based; details: in vivo; summary of the method: as §1
[6] = Retention time in human urine treated with [14C]-labeled milnacipran hydrochloride at 100 mg, po by HPLC analysis; assay type: ADME, organism-based; details: in vivo
Summary of the method: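 Urine from subjects given oral 100 mg [14C] milnacipran hydrochloride was run on a Luna phenyl-hexyl column (250 x 4.6 mm) with guard column at 35°C. Elution used a gradient of ammonium acetate pH 5/water/methanol at 1 mL/min, with in-line radioactivity flow detection and UV at 220 nm.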

Plasma [7] = assay: Plasma concentration in human treated with [14C]-labeled milnacipran hydrochloride at 100 mg, po measured at 2 hrs by HPLC analysis; assay type: ADME, organism-based; details: in vivo; summary of the method: as §2
[8] = Drug excretion in human urine treated with [14C]-labeled milnacipran hydrochloride at 100 mg, po after 4 to 8 hrs by HPLC analysis; assay type: ADME, organism-based; details: in vivo; summary of the method: as §1
[9] = Drug excretion in human urine treated with [14C]-labeled milnacipran hydrochloride at 100 mg, po after 8 to 12 hrs by HPLC analysis; assay type: ADME, organism-based; details: in vivo; summary of the method: as §1
Plasma [10] = assay: Plasma concentration in human treated with [14C]-labeled milnacipran hydrochloride at 100 mg, po measured at 0.5 hrs by HPLC analysis; assay type: ADME, organism-based; details: in vivo; summary of the method: as §2
[11] = Drug excretion in human urine treated with [14C]-labeled milnacipran hydrochloride at 100 mg, po after 12 to 24 hrs by HPLC analysis; assay type: ADME, organism-based; details: in vivo; summary of the method: as §1
Plasma [12] = assay: Plasma concentration in human treated with [14C]-labeled milnacipran hydrochloride at 100 mg, po measured at 6 hrs by HPLC analysis; assay type: ADME, organism-based; details: in vivo; summary of the method: as §2
Plasma [13] = assay: Plasma concentration in human treated with [14C]-labeled milnacipran hydrochloride at 100 mg, po measured at 1.5 hrs by HPLC analysis; assay type: ADME, organism-based; details: in vivo; summary of the method: as §2
[14] = Drug excretion in human urine treated with [14C]-labeled milnacipran hydrochloride at 100 mg, po after 0 to 96 hrs by HPLC analysis; assay type: ADME, organism-based; details: in vivo
Plasma [15] = assay: Plasma concentration in human treated with [14C]-labeled milnacipran hydrochloride at 100 mg, po measured at 12 hrs by HPLC analysis; assay type: ADME, organism-based; details: in vivo; summary of the method: as §2
[16] = Drug excretion in human urine treated with [14C]-labeled milnacipran hydrochloride at 100 mg, po after 72 to 96 hrs by HPLC analysis; assay type: ADME, organism-based; details: in vivo; summary of the method: as §1
Plasma [17] = assay: Plasma concentration in human treated with [14C]-labeled milnacipran hydrochloride at 100 mg, po measured at 1 hr by HPLC analysis; assay type: ADME, organism-based; details: in vivo; summary of the method: as §2
[18] = Drug excretion in mouse urine at 100 mg/kg, po; assay type: ADME, organism-based; parameters: dose 100 mg/kg, route oral; details: read-out: Drug excretion
[19] = Drug excretion in monkey urine at 60 mg/kg, po; assay type: ADME, organism-based, Macaca mulatta; parameters: dose 60 mg/kg, route oral; details: rhesus monkey, read-out: Drug excretion
[20] = Drug excretion in rat urine at 100 mg/kg, po; assay type: ADME, organism-based; parameters: dose 100 mg/kg, route oral; details: read-out: Drug excretion
[21] = Drug excretion in human urine treated with [14C]-labeled milnacipran hydrochloride at 100 mg, po up to 96 hrs by LC-SRM analysis; assay type: ADME, organism-based; details: in vivo
Summary of the method: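 0–96 h urine pool analysed by chiral LC-SRM on Chirobiotic V column, ammonium formate-methanol mobile phase, 1 mL/min, column 20°C. Enantiomer proportion from peak areas corrected by urine standard ratio, multiplied by milnacipran excreted in the pool (% of dose).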

[22] = Tmax in human; assay type: ADME, organism-based; details: in vivo
[23] = Tmax in human at 100 mg, po by LC-MS/MS analysis; assay type: ADME, organism-based; details: in vivo
Summary of the method: (§3)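 Plasma from healthy males after single oral 100 mg [14C] milnacipran hydrochloride, sampled 0.5–120 h. Unchanged drug quantified by validated LC-MS/MS with [2H10] internal standard, C8 column isocratic formic acid/water/methanol; linear 5–2000 ng/mL, LLOQ 5 ng/mL in 25 µL plasma. Non-compartmental analysis; values below LLOQ set to zero; subjects without emesis.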

[24] = AUC (0 to infinity) in human at 100 mg, po by LC-MS/MS analysis; assay type: ADME, organism-based; parameters: dose 100 mg, time infinity, route oral; details: plasma; summary of the method: as §3
[25] = Cmax in human at 100 mg, po by LC-MS/MS analysis; assay type: ADME, organism-based; parameters: dose 100 mg, route oral; details: in vivo; summary of the method: as §3
[26] = Drug excretion in human urine; assay type: ADME; details: read-out: Drug excretion
[27] = Half life in human at 100 mg, po by LC-MS/MS analysis; assay type: ADME, organism-based; details: in vivo; summary of the method: as §3
[28] = Half life in human plasma; assay type: ADME, cell-free
[29] = AUC (0 to t) in human at 100 mg, po by LC-MS/MS analysis; assay type: ADME, organism-based; details: plasma; summary of the method: as §3

Compound | Drug excretion [1] | Cp (Plasma [2]) | Drug excretion [3] | Cp (Plasma [4]) | Drug excretion [5] | Retention_time [6] | Cp (Plasma [7]) | Drug excretion [8] | Drug excretion [9] | Cp (Plasma [10]) | Drug excretion [11] | Cp (Plasma [12]) | Cp (Plasma [13]) | Drug excretion [14] | Cp (Plasma [15]) | Drug excretion [16] | Cp (Plasma [17]) | Drug excretion [21] | further results
CCNC(=O)[C@@]1(c2ccccc2)CC1CN (some centres not stated) | 1.36% | 24.6 ng.Eq/ml | 0.73% | 19.63 ng.Eq/ml | 0.92% | 11 min | < 7.8 ng.Eq/ml | 1.35% | 1.26% | < 7.8 ng.Eq/ml | 2.06% | 23.46 ng.Eq/ml | < 7.8 ng.Eq/ml | 7.73% | 13.67 ng.Eq/ml | 0.06% | < 7.8 ng.Eq/ml |  | 
CCN(CC)C(=O)C1(c2ccccc2)CC1CNC(=O)O[C@@H]1O[C@H](C(=O)O)[C@@H](O)[C@H](O)[C@H]1O (some centres not stated) |  |  |  |  |  |  |  |  |  |  |  |  |  |  |  |  |  |  | dose excreted [18]: 1%; dose excreted [19]: 1.6%; dose excreted [20]: 0.1%
CCN(CC)C(=O)[C@]1(c2ccccc2)C[C@@H]1CNC(=O)O[C@@H]1O[C@H](C(=O)O)[C@@H](O)[C@H](O)[C@H]1O | 0.76% | 195.72 ng.Eq/ml | 0.19% | 234.38 ng.Eq/ml | 6.26% | 22 min | 190.14 ng.Eq/ml | 5.39% | 2.36% | 26.57 ng.Eq/ml | 2.36% | 140.79 ng.Eq/ml | 161.3 ng.Eq/ml | 17.23% | 50.79 ng.Eq/ml | Below limit of detection | 101.66 ng.Eq/ml |  | 
CCN(CC)C(=O)[C@@]1(c2ccccc2)C[C@H]1CNC(=O)O[C@@H]1O[C@H](C(=O)O)[C@@H](O)[C@H](O)[C@H]1O | 0.28% | 16.42 ng.Eq/ml | Below limit of detection | 17.49 ng.Eq/ml | 0.55% | 24 min | < 7.8 ng.Eq/ml | 0.64% | 0.37% | < 7.8 ng.Eq/ml | 0.58% | < 7.8 ng.Eq/ml | < 7.8 ng.Eq/ml | 2.14% | < 7.8 ng.Eq/ml | Below limit of detection | < 7.8 ng.Eq/ml |  | 
CCN(CC)C(=O)C1(c2ccccc2)CC1CN (racemic) [MILNACIPRAN] | 5.45% | 208.01 ng.Eq/ml | 1.47% | 214.21 ng.Eq/ml | 15.54% | 35 min | 178.93 ng.Eq/ml | 14.42% | 7.17% | 33.92 ng.Eq/ml | 10.87% | 186.82 ng.Eq/ml | 156.73 ng.Eq/ml | 54.71% | 87.22 ng.Eq/ml | 0.3% | 83.17 ng.Eq/ml | 54.7% | Tmax [22]: 2 h; Tmax [23]: 3.5 h; AUC(0-inf) [24]: 2770 ng·h/mL; Cmax [25]: 240 ng/mL; dose excreted [26]: 50%; half-life [27]: 8.9 h; half-life [28]: 8 h; AUC(0-t) [29]: 2340 ng·h/mL
CCN(CC)C(=O)C1(c2ccccc2)CC1CN (stereo in doubt) [MILNACIPRAN] |  |  |  |  |  |  |  |  |  |  |  |  |  |  |  |  |  | 23.5% | 
CCN(CC)C(=O)[C@@]1(c2ccccc2)C[C@H]1CN [LEVOMILNACIPRAN] |  |  |  |  |  |  |  |  |  |  |  |  |  |  |  |  |  | 31.2% | 
